Measured values as given in article PMC11966289 (ACS Omega, 2025).

Columns and labels:
[1] = tested on: P. falciparum (D6 strain); test: In vitro antiplasmodial activity; type: cell-based; details: Plasmodium falciparum, D6, 72 h, read-out: P. falciparum (D6 strain) IC50
[2] = tested on: P. falciparum (W2 strain); test: In vitro antiplasmodial activity; type: cell-based; details: Plasmodium falciparum, W2, 72 h, read-out: P. falciparum (W2 strain) IC50
In short: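 Infected erythrocytes (2% hematocrit, 2% parasitemia) in RPMI 1640 with 60 μg/mL amikacin and 10% human serum, exposed to serially diluted test compound under 90% N2/5% CO2/5% O2 at 37 °C for 72 h. Parasite LDH measured with Malstat reagent (30 min, room temperature), then NBT/PES (1 h, dark), stopped with 5% acetic acid, absorbance 650 nm. Triplicates; chloroquine/artemisinin and DMSO controls; IC50 from dose–response.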

[3] = In vitro cytotoxicity, Neutral Red assay; type: cell-based; details: African green monkey, Vero cells
P. berghei = test: In vivo antiplasmodial evaluation in the P. berghei-mouse malaria model; parameters: species or system P. berghei (Swiss Webster Hsd:ND4 mice); details: for % Parasitemia suppression day 5 / % Parasitemia suppression day 7 / MST (mean survival time) / cure (mice without parasitemia until day 28) / survival (animals survived on day 28/total): oral gavage, mice; for parasitemia suppression: day not given
[4] = 33.33 mg/kg dose, oral gavage once daily days 0, 1, 2

Structure (SMILES)	IC50 [1] [nM]	IC50 [2] [nM]	IC50 at 48 h [3]	also measured
C[C@@H]1CC[C@H]2[C@@H](C)C(=O)O[C@@H]3O[C@@]4(C)CC[C@@H]1[C@]32OO4 [ART, artemisinin, reference compound]	19	28.1	> 4.76 µg/mL	
CCN(CC)CCCC(C)Nc1ccnc2cc(Cl)ccc12 (stereo not shown) [CQ, Chloroquine, reference compound]	60	853	> 4.76 µg/mL	% Parasitemia suppression day 5 (P. berghei; 33.3 mg/kg × 3 days): 100.00%; % Parasitemia suppression day 7 (P. berghei; 33.3 mg/kg × 3 days): 100.00%; MST (mean survival time) (P. berghei; 33.3 mg/kg × 3 days): 28 days; cure (mice without parasitemia until day 28) (P. berghei; 33.3 mg/kg × 3 days): 2/5; survival (animals survived on day 28/total) (P. berghei; 33.3 mg/kg × 3 days): 5/5
Cc1cc(Cl)nc(N2CCN(CCNc3ccnc4cc(Cl)ccc34)CC2)n1 [Compound 5a, 7-Chloro-N-(2-(4-(4-chloro-6-methylpyrimidin-2-yl)piperazin-1-yl)ethyl)quinolin-4-amine]	70	210	> 4.76 µg/mL	
Cc1cc(Cl)nc(N2CCN(CCCNc3ccnc4cc(Cl)ccc34)CC2)n1 [Compound 5b, 7-Chloro-N-(3-(4-(4-chloro-6-methylpyrimidin-2-yl)piperazin-1-yl)propyl)quinolin-4-amine]	100	350	> 4.76 µg/mL	
Clc1ccc2c(NCCCN3CCN(c4nccc(Cl)n4)CC3)ccnc2c1 [Compound 5c, 7-Chloro-N-(3-(4-(4-chloropyrimidin-2-yl)piperazin-1-yl)propyl)quinolin-4-amine]	62	230	> 4.76 µg/mL	
Cc1cc(N2CCN(CCNc3ccnc4cc(Cl)ccc34)CC2)nc(Cl)n1 [Compound 6a, 7-Chloro-N-(2-(4-(2-chloro-6-methylpyrimidin-4-yl)piperazin-1-yl)ethyl)quinolin-4-amine]	79	500	> 4.76 µg/mL	
Cc1cc(N2CCN(CCCNc3ccnc4cc(Cl)ccc34)CC2)nc(Cl)n1 [Compound 6b, 7-Chloro-N-(3-(4-(2-chloro-6-methylpyrimidin-4-yl)piperazin-1-yl)propyl)quinolin-4-amine]	66	200	> 4.76 µg/mL	
Clc1ccc2c(NCCCN3CCN(c4ccnc(Cl)n4)CC3)ccnc2c1 [Compound 6c, 7-Chloro-N-(3-(4-(2-chloropyrimidin-4-yl)piperazin-1-yl)propyl)quinolin-4-amine]	73	420	> 4.76 µg/mL	
Cc1cc(N2CCN(CCNc3ccnc4cc(Cl)ccc34)CC2)nc(N2CCCCC2)n1 [Compound 7a, 7-Chloro-N-(2-(4-(6-methyl-2-(piperidin-1-yl)pyrimidin-4-yl)piperazin-1-yl)ethyl) quinolin-4-amine]	32	40	> 4.76 µg/mL	
Cc1cc(N2CCN(CCNc3ccnc4cc(Cl)ccc34)CC2)nc(N2CCOCC2)n1 [Compound 7b, 7-Chloro-N-(2-(4-(6-methyl-2-morpholinopyrimidin-4-yl)piperazin-1-yl)ethyl) quinolin-4-amine]	95	49	> 4.76 µg/mL	
Cc1cc(N2CCN(CCNc3ccnc4cc(Cl)ccc34)CC2)nc(N2CCSCC2)n1 [Compound 7c, 7-Chloro-N-(2-(4-(6-methyl-2-thiomorpholinopyrimidin-4-yl)piperazin-1-yl)ethyl) quinolin-4-amine]	38	64	> 4.76 µg/mL	
Cc1cc(N2CCN(CCNc3ccnc4cc(Cl)ccc34)CC2)nc(N2CCCC2)n1 [Compound 7d, 7-Chloro-N-(2-(4-(6-methyl-2-(pyrrolidin-1-yl)pyrimidin-4-yl)piperazin-1-yl)ethyl) quinolin-4-amine]	13	20	> 4.76 µg/mL	
CCN1CCN(c2nc(C)cc(N3CCN(CCNc4ccnc5cc(Cl)ccc45)CC3)n2)CC1 [Compound 7e, 7-Chloro-N-(2-(4-(2-(4-ethylpiperazin-1-yl)-6-methylpyrimidin-4-yl)piperazin-1-yl)ethyl)quinolin-4-amine]	21	16	> 4.76 µg/mL	% Parasitemia suppression day 5 (P. berghei; 11.1 mg/kg × 3 days): 94.31%; % Parasitemia suppression day 7 (P. berghei; 11.1 mg/kg × 3 days): 41.53%; MST (mean survival time) (P. berghei; 11.1 mg/kg × 3 days): 21.4 days; cure (mice without parasitemia until day 28) (P. berghei; 11.1 mg/kg × 3 days): 0/5; survival (animals survived on day 28/total) (P. berghei; 11.1 mg/kg × 3 days): 2/5; % Parasitemia suppression day 5 (P. berghei; 33.3 mg/kg × 3 days): 100.00%; % Parasitemia suppression day 7 (P. berghei; 33.3 mg/kg × 3 days): 100.00%; MST (mean survival time) (P. berghei; 33.3 mg/kg × 3 days): 28 days; cure (mice without parasitemia until day 28) (P. berghei; 33.3 mg/kg × 3 days): 5/5; survival (animals survived on day 28/total) (P. berghei; 33.3 mg/kg × 3 days): 5/5; parasitemia suppression (P. berghei; [4]): 100%; % Parasitemia suppression day 5 (P. berghei; 100 mg/kg × 3 days): 100.00%; % Parasitemia suppression day 7 (P. berghei; 100 mg/kg × 3 days): 100.00%; MST (mean survival time) (P. berghei; 100 mg/kg × 3 days): 28 days; cure (mice without parasitemia until day 28) (P. berghei; 100 mg/kg × 3 days): 5/5
Cc1cc(N2CCN(CCCNc3ccnc4cc(Cl)ccc34)CC2)nc(N2CCCCC2)n1 [Compound 7f, 7-Chloro-N-(3-(4-(6-methyl-2-(piperidin-1-yl)pyrimidin-4-yl)piperazin-1-yl)propyl) quinolin-4-amine]	15	34	> 4.76 µg/mL	
Cc1cc(N2CCN(CCCNc3ccnc4cc(Cl)ccc34)CC2)nc(N2CCOCC2)n1 [Compound 7g, 7-Chloro-N-(3-(4-(6-methyl-2-morpholinopyrimidin-4-yl)piperazin-1-yl)propyl) quinolin-4-amine]	15	43	> 4.76 µg/mL	
Cc1cc(N2CCN(CCCNc3ccnc4cc(Cl)ccc34)CC2)nc(N2CCSCC2)n1 [Compound 7h, 7-Chloro-N-(3-(4-(6-methyl-2-thiomorpholinopyrimidin-4-yl)piperazin-1-yl)propyl) quinolin-4-amine]	18	50	> 4.76 µg/mL	
Cc1cc(N2CCN(CCCNc3ccnc4cc(Cl)ccc34)CC2)nc(N2CCCC2)n1 [Compound 7i, 7-Chloro-N-(3-(4-(6-methyl-2-(pyrrolidin-1-yl)pyrimidin-4-yl)piperazin-1-yl)propyl) quinolin-4-amine]	12	19	> 4.76 µg/mL	% Parasitemia suppression day 5 (P. berghei; 11.1 mg/kg × 3 days): 100.00%; % Parasitemia suppression day 7 (P. berghei; 11.1 mg/kg × 3 days): 100.00%; MST (mean survival time) (P. berghei; 11.1 mg/kg × 3 days): 27 days; cure (mice without parasitemia until day 28) (P. berghei; 11.1 mg/kg × 3 days): 3/5; survival (animals survived on day 28/total) (P. berghei; 11.1 mg/kg × 3 days): 4/5; % Parasitemia suppression day 5 (P. berghei; 33.3 mg/kg × 3 days): 100.00%; % Parasitemia suppression day 7 (P. berghei; 33.3 mg/kg × 3 days): 100.00%; MST (mean survival time) (P. berghei; 33.3 mg/kg × 3 days): 28 days; cure (mice without parasitemia until day 28) (P. berghei; 33.3 mg/kg × 3 days): 5/5; survival (animals survived on day 28/total) (P. berghei; 33.3 mg/kg × 3 days): 5/5; parasitemia suppression (P. berghei; [4]): 100%; % Parasitemia suppression day 5 (P. berghei; 100 mg/kg × 3 days): 100.00%; % Parasitemia suppression day 7 (P. berghei; 100 mg/kg × 3 days): 100.00%; MST (mean survival time) (P. berghei; 100 mg/kg × 3 days): 22.8 days; survival (animals survived on day 28/total) (P. berghei; 100 mg/kg × 3 days): 5/5; parasitemia suppression (P. berghei; at all doses (11.1, 33.3, and 100.0 mg/kg)): 100%
CCN1CCN(c2nc(C)cc(N3CCN(CCCNc4ccnc5cc(Cl)ccc45)CC3)n2)CC1 [Compound 7j, 7-Chloro-N-(3-(4-(2-(4-ethylpiperazin-1-yl)-6-methylpyrimidin-4-yl)piperazin-1-yl)propyl)quinolin-4-amine]	19	20	> 4.76 µg/mL	
Cc1cc(N2CCN(CCCNc3ccnc4cc(Cl)ccc34)CC2)nc(N2CCN(C)CC2)n1 [Compound 7k, 7-Chloro-N-(3-(4-(6-methyl-2-(4-methylpiperazin-1-yl)pyrimidin-4-yl)piperazin-1-yl)propyl)quinolin-4-amine]	19	22	> 4.76 µg/mL	
Clc1ccc2c(NCCCN3CCN(c4ccnc(N5CCCCC5)n4)CC3)ccnc2c1 [Compound 7l, 7-Chloro-N-(3-(4-(2-(piperidin-1-yl)pyrimidin-4-yl)piperazin-1-yl)propyl)quinolin-4-amine]	14	31	> 4.76 µg/mL	
Clc1ccc2c(NCCCN3CCN(c4ccnc(N5CCOCC5)n4)CC3)ccnc2c1 [Compound 7m, 7-Chloro-N-(3-(4-(2-morpholinopyrimidin-4-yl)piperazin-1-yl)propyl)quinolin-4-amine]	20	34	> 4.76 µg/mL	
Clc1ccc2c(NCCCN3CCN(c4ccnc(N5CCSCC5)n4)CC3)ccnc2c1 [Compound 7n, 7-Chloro-N-(3-(4-(2-thiomorpholinopyrimidin-4-yl)piperazin-1-yl)propyl)quinolin-4-amine]	4080	> 9830	> 4.76 µg/mL	
CCN1CCN(c2nccc(N3CCN(CCCNc4ccnc5cc(Cl)ccc45)CC3)n2)CC1 [Compound 7p, 7-Chloro-N-(3-(4-(2-(4-ethylpiperazin-1-yl)pyrimidin-4-yl)piperazin-1-yl)propyl) quinolin-4-amine]	13	20	> 4.76 µg/mL	
CN1CCN(c2nccc(N3CCN(CCCNc4ccnc5cc(Cl)ccc45)CC3)n2)CC1 [Compound 7q, 7-Chloro-N-(3-(4-(2-(4-methylpiperazin-1-yl)pyrimidin-4-yl)piperazin-1-yl)propyl) quinolin-4-amine]	14	17	> 4.76 µg/mL	
COc1cccc2c1C(=O)c1c(O)c3c(c(O)c1C2=O)C[C@@](O)(C(=O)CO)C[C@@H]3O[C@H]1C[C@H](N)[C@H](O)[C@H](C)O1 [doxorubicin, reference compound]			8600 ± 400 nM	
